Source: ChEMBL document CHEMBL1134251, “Quinazolines as cyclin dependent kinase inhibitors” (Bioorg Med Chem Lett, 2001)

Legend:
[1] = molecular target: Cyclin-dependent kinase 4/cyclin D1 (Homo sapiens, UniProt P11802); experiment: In vitro inhibitory activity against human cyclin dependent kinase (CDK4/D1); assay type: protein-complex assay
[2] = molecular target: Cyclin-dependent kinase 2/cyclin A (Homo sapiens, UniProt P24941); experiment: Inhibition of human cyclin dependent kinase 2 (CDK2/A); assay type: protein-complex assay
[3] = molecular target: Cyclin-dependent kinase 2/cyclin E (Homo sapiens, UniProt P24941); experiment: In vitro inhibitory activity against human cyclin dependent kinase (CDK2/E); assay type: protein-complex assay
[4] = molecular target: T1, Cyclin-dependent kinase 1/cyclin B (Homo sapiens, UniProt P06493); experiment: Inhibition of human cyclin dependent kinase 1 (CDC2/B); assay type: protein-complex assay
HCT-116 = experiment: Inhibition SRB HCT 116 cancer cell proliferation; assay type: functional, cell-based; conditions: Homo sapiens
Procedure, shortened: (§1)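 Growth-inhibition assay in HCT 116 cancer cells, with IC50 as the read-out. AG1523 cells are normal human fibroblasts and were run under the same assay conditions as HCT 116.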

AG1523 = experiment: Inhibition of SRB AG1523 cancer cell proliferation; assay type: functional, cell-based; conditions: Homo sapiens, in the assay text read “normal human fibroblast cell” for “cancer cell”; procedure, shortened: as §1
[5] = molecular target: Cyclin-dependent kinase 4/cyclin D1 (Homo sapiens) (UniProt P11802+P24385); experiment: Inhibition of human cyclin dependent kinase 4 (CDK4/D1) at 50 uM; assay type: protein-complex assay; set-up: scale not given: the % may be the effect or the level left
[6] = molecular target: T1, Cyclin-dependent kinase 1/cyclin B; experiment: Inhibition of human cyclin dependent kinase 1 (CDK1/B); assay type: protein-complex assay
[7] = Inhibition of human cyclin dependent kinase 6 (CDK6/D2)

Chain of Cyclin-dependent kinase 4/cyclin D1 (P11802 whole entry): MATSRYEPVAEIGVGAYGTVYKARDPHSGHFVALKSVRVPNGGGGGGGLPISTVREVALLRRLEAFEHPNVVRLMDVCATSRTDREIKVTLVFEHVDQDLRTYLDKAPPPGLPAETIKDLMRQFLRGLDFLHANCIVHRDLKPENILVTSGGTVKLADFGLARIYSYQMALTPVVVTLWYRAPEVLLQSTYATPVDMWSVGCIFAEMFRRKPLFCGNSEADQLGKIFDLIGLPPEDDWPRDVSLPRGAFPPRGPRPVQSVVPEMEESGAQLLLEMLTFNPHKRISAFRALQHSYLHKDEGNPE
Chain of Cyclin-dependent kinase 4/cyclin D1 (P24385 whole entry, further chain): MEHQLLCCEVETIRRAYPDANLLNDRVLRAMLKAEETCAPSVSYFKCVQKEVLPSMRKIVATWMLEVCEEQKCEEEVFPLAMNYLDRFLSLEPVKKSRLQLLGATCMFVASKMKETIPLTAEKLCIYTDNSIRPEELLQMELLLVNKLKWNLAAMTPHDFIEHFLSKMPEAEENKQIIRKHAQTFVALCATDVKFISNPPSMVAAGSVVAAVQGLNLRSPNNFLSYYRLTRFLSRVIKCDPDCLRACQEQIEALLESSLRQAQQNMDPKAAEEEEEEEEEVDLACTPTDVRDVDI

IC50 [1] [µM]	IC50 [3] [µM]	SMILES	also measured
> 2.1	–	CC(C)(C)Nc1nc(C(F)(F)F)nc2ccc(-c3cccc(N)c3)cc12	–
11.9	6.1	CC(C)(C)Nc1nc(C(Cl)(Cl)Cl)nc2ccccc12	IC50 [2]: 25.8 µM; IC50 [4]: 23 µM; IC50 (HCT-116): 25 µM
168	> 5.8	CCOC(=O)c1nc(NC(C)(C)C)c2ccccc2n1	–
8.3	–	CC(C)(C)Nc1nc(C(F)(F)F)nc2ccc(-c3cccnc3)cc12	–
8.3	1.2	CC(C)(C)Nc1nc(C(F)(F)F)nc2ccc(-c3ccc(-c4cccnc4)cc3)cc12	–
14.3	1.5	CC(C)(C)Nc1nc(C(F)(F)F)nc2ccccc12	IC50 (AG1523): > 74 µM; IC50 (HCT-116): 20.6 µM
> 2.5	1.3	CC(C)(C)Nc1nc(C(F)(F)F)nc2ccc(-c3cccc(C(N)=O)c3)cc12	–
15	2.3	CC(C)(CO)Nc1nc(C(F)(F)F)nc2ccccc12	–
> 39	15.6	Fc1cccc(CNc2nc(C(F)(F)F)nc3ccccc23)c1	–
> 157	> 31	CC(C)S(=O)(=O)Nc1nc(C(F)(F)F)nc2ccccc12	–
7.7	1.8	CC(C)(C)Nc1nc(C(F)(F)F)nc2ccc(-c3ccccc3)cc12	–
> 19	8.9	Fc1cc(F)cc(CNc2nc(C(F)(F)F)nc3ccccc23)c1	–
14	0.925	CC(C)(C)Nc1nc(C(F)(F)F)nc2ccc(NC=O)cc12	IC50 (HCT-116): 5.72 µM
63	14.8	OCC1CCCN1c1nc(C(F)(F)F)nc2ccccc12 (stereo not drawn)	–
> 6.7	3.3	COc1cccc(-c2ccc3nc(C(F)(F)F)nc(NC(C)(C)C)c3c2)c1	–
> 248	> 50	CC(C)(C)Nc1ncnc2ccccc12	–
> 3	1.2	CC(C)(C)Nc1nc(C(F)(F)F)nc2ccc(-c3ccco3)cc12	–
–	31	C[C@H](Nc1nc(C(F)(F)F)nc2ccccc12)c1ccccc1	Activity [5]: 40%
–	16.5	CC(Nc1nc(C(F)(F)F)nc2ccccc12)c1ccc(F)cc1 (stereo not drawn)	Activity [5]: 35%
> 84	32.4	OC1CCCN(c2nc(C(F)(F)F)nc3ccccc23)C1 (stereo not drawn)	–
> 171	> 34	CC(C)(C)Nc1nc(Nc2ccccc2)nc2ccccc12	–

IC50 [1] [µM]	IC50 [3] [µM]	SMILES	also measured
59	6.8	CC(Nc1nc(C(F)(F)F)nc2ccccc12)c1ccccc1 (stereo not drawn)	–
> 2.4	> 12	CC(C)(C)Nc1nc(C(F)(F)F)nc2ccc(-c3ccc(Cl)cc3Cl)cc12	–
> 27	10	COc1ccc(-c2ccc3nc(C(F)(F)F)nc(NC(C)(C)C)c3c2)cc1	–
3.55	0.545	CC(C)(C)Nc1nc(C(F)(F)F)nc2ccc(-c3ccsc3)cc12	IC50 (AG1523): > 28 µM; IC50 (HCT-116): 18.4 µM
> 1.1	1.1	CC(C)(C)Nc1nc(C(F)(F)F)nc2ccc(-c3ccc(N)cc3)cc12	–
119	245	CCCC(C)Nc1nc(C(F)(F)F)nc2ccccc12 (stereo not drawn)	–
> 408	> 815	CC(C)(C)Nc1nc(C(=O)O)nc2ccccc12	–
16.8	1.4	CCC(C)(C)Nc1nc(C(F)(F)F)nc2ccccc12	–
> 490	164	CC(C)(C)Nc1nc(C(N)=O)nc2ccccc12	–
> 37	0.79	CC(C)(C)Nc1nc(C(F)(F)F)nc2ccc(C(F)(F)F)cc12	IC50 [6]: > 0.74 µM; IC50 [7]: 56 µM; IC50 [2]: 2.05 µM; IC50 (AG1523): > 59 µM; IC50 (HCT-116): 18.6 µM
> 151	14	CC(C)(Nc1nc(C(F)(F)F)nc2ccccc12)c1ccccc1	–
6.4	1.18	CC(C)(C)Nc1nc(C(F)(F)F)nc2ccc(-c3cccs3)cc12	–
> 361	–	CC(C)(C)Nc1nc(-c2ccccc2)nc2ccccc12	–
11	0.7	CC(C)(C)Nc1nc(C(F)(F)F)nc2ccc(-c3ccc(O)cc3)cc12	–
24	13.5	C#CC(C)(C)Nc1nc(C(Cl)(Cl)Cl)nc2ccccc12	IC50 [6]: 35 µM; IC50 (HCT-116): 15 µM
12	1	CC(C)(C)Nc1nc(C(F)(F)F)nc2ccc(-c3cccc(O)c3)cc12	–
> 26	2.6	CC(C)(C)Nc1nc(C(F)(F)F)nc2ccc(-c3ccc(Cl)cc3)cc12	–
> 2.7	1	COc1ccccc1-c1ccc2nc(C(F)(F)F)nc(NC(C)(C)C)c2c1	–
> 20	11.9	CC(C)(C)Nc1nc(C(F)(F)C(F)(F)F)nc2ccccc12	–
39	3.2	C[C@@H](Nc1nc(C(F)(F)F)nc2ccccc12)c1ccccc1	–
18	1.15	CC(C)(C)Nc1nc(C(F)(F)F)nc2ccc(O)cc12	IC50 (AG1523): > 18 µM; IC50 (HCT-116): 7.3 µM
